One data set addresses T1, CYP1A1 (Homo sapiens, UniProt P04798).
T1 sequence (P04798 1-512): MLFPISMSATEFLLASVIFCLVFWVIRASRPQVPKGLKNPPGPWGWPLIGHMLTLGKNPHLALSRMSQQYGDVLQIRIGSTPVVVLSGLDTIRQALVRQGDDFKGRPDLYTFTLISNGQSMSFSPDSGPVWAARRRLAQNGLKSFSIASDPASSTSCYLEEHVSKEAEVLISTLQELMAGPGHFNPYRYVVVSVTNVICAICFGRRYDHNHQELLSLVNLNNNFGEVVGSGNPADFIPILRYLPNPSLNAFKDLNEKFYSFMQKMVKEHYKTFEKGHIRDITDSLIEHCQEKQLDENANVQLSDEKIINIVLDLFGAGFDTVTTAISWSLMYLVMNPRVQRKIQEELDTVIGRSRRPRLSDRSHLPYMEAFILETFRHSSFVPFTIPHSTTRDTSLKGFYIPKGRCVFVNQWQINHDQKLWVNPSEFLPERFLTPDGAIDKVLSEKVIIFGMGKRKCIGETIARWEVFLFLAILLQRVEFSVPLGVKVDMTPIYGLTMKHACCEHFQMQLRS
The class given is in vitro ADME. Particulars: peak intensities. The essentials:
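Reconstituted system: purified E. coli-expressed CYP1A1 (50 pmol), NADPH-P450 reductase (100 pmol), DLPC (50 µg), no b5. Incubated with 60 µM methoxyflavone test compound at 37 °C for 20 min after 1 min preincubation, started with NADPH-generating system (0.5 mM NADP+, 5 mM glucose 6-phosphate, 0.5 unit/mL dehydrogenase). Quenched with ice-cold CH3CN and centrifuged. LC-MS/MS positive ESI; product as peak intensity, two or three determinations.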

In a further data set the target is T2, CYP1A2 (Homo sapiens, UniProt P05177).
T2 sequence (P05177 1-516): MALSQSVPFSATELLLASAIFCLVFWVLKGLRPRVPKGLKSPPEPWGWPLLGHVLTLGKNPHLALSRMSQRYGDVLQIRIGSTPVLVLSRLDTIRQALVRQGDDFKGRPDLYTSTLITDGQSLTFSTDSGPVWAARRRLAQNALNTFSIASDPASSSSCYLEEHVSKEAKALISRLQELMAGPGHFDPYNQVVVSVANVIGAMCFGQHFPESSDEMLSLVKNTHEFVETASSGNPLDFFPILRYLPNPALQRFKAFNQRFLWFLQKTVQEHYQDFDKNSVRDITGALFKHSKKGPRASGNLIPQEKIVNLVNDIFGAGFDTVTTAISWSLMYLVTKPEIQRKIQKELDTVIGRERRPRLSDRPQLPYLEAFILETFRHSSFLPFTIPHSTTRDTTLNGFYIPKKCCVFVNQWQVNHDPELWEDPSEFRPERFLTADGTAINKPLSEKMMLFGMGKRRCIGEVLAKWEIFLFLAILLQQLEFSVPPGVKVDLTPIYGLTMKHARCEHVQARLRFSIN
The class given is in vitro ADME. Particulars: peak intensities.

For a further data set, the target named is T3, CYP1B1.1 (Homo sapiens, UniProt Q16678).
T3 sequence (Q16678 1-543): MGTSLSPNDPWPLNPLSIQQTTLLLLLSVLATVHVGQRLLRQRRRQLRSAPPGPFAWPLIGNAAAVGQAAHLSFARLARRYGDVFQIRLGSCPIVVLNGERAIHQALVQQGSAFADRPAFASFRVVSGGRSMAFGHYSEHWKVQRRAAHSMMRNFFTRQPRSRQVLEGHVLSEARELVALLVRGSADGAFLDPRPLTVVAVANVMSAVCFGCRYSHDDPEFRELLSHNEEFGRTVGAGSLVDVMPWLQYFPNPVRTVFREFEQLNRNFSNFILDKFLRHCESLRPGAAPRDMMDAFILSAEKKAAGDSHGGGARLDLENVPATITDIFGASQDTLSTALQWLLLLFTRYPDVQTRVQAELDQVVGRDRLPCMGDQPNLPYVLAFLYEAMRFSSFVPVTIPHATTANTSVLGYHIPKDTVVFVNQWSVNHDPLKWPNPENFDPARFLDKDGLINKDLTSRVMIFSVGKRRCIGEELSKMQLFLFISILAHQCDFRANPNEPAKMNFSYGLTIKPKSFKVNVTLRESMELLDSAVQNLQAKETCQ
In kind it is in vitro ADME. Particulars: peak intensities.

Another data set concerns the target T4, CYP1B1.3 (Homo sapiens, UniProt Q16678).
T4 sequence (Q16678 1-543): T3 sequence (Q16678 1-543)
In kind it is in vitro ADME. Particulars: peak intensities.

Another data set deals with T5, CYP2B6 (Homo sapiens, UniProt P20813).
T5 sequence (P20813 1-491): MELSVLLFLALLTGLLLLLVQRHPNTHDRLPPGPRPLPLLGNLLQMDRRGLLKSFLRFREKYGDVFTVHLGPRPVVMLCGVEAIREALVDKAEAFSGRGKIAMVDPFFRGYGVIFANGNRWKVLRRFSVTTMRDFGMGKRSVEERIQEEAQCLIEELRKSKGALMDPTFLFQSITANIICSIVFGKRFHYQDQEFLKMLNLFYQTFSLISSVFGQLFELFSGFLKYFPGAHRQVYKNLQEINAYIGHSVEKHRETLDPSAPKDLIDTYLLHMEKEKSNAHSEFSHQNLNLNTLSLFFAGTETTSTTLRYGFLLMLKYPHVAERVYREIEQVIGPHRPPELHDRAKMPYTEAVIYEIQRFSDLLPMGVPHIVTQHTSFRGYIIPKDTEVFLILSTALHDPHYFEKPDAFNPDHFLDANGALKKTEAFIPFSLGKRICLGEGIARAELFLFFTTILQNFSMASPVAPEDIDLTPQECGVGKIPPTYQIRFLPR
The class given is in vitro ADME. Particulars: peak intensities. The method, boiled down: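 E. coli membranes co-expressing CYP2B6 and NADPH-P450 reductase (50 pmol P450) incubated with 60 µM methoxyflavone test compound at 37 °C for 20 min. Reaction started after 1 min preincubation with NADPH-generating system (0.5 mM NADP+, 5 mM glucose 6-phosphate, 0.5 unit/mL glucose 6-phosphate dehydrogenase). Stopped with ice-cold CH3CN, then centrifuged. Supernatant analysed by LC-MS/MS (positive ESI); products reported as peak intensities, from two or three determinations.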

A further data set has as its system Hela and SH-SY5Y cells. Particulars: ref Fatokun et al. (2013; 2014); cited from earlier work.

These results are taken from publication PMC7881365 (Xenobiotica; the fate of foreign compounds in biological …, 2020).

`COc1ccccc1-c1cc(=O)c2ccccc2o1` [2′MeF, 2′-methoxyflavone]: the “formation of 2′Me255a (m/z 255 product)” value on CYP1A1, at CYP1A2, at CYP1B1.1, on CYP1B1.3 and at CYP2B6 was “very low levels” throughout. Also, the “formation of 2′Me239a (possibly 2′OHF)” value on CYP1B1.1, at CYP1B1.3 and at CYP2B6 was “highly active” in each case.

As for `COc1ccc(-c2cc(=O)c3ccccc3o2)cc1OC` [3′,4′-dimethoxyflavone, reference compound], the “prevention of decreases in cell viability caused by N-methyl-N′-nitro-N-nitrosoguanine” value in the data set with Hela and SH-SY5Y cells is given as “effectively prevent decreases in cell viability”.

`COc1ccc(-c2cc(=O)c3ccccc3o2)cc1` [4′MeF, 4′-methoxyflavone]: the “prevention of decreases in cell viability caused by N-methyl-N′-nitro-N-nitrosoguanine” value in the data set with Hela and SH-SY5Y cells is listed as “effectively prevent decreases in cell viability”.
